Test results reported in ChEMBL document CHEMBL2203159, “Synthesis and structure-activity relationships of fibrate-based analogues inside PPARs” (Bioorg Med Chem Lett, 2012).
Each block holds one compound with its values, some of them ahead of it.

What was measured:
[1] = target: T1, Peroxisome proliferator-activated receptor alpha (Homo sapiens, UniProt Q07869); experiment: Transactivation of human GAL4-fused PPARalpha ligand binding domain transfected in HEK293 cells after 18 hrs by dual luciferase reporter gene assay; assay type: cell-based
T1 sequence (Q07869 whole entry): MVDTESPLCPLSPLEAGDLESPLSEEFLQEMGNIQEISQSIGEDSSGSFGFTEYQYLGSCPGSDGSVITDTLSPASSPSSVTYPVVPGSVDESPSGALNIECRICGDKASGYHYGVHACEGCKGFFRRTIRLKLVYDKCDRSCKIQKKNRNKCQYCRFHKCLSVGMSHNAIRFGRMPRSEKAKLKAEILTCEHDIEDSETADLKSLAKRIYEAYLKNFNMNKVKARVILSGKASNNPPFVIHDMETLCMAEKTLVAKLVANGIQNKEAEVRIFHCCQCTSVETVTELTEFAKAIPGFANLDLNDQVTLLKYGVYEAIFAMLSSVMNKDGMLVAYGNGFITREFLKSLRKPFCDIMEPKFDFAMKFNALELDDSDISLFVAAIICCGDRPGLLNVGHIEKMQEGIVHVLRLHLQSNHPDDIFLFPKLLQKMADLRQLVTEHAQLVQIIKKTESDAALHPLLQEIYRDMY
Summary of the method: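 HEK293 cells carried a GAL4–PPAR chimera and a GAL4-responsive luciferase reporter in a transactivation assay. Compounds were tested at 1 to 150 µM in at least two separate experiments, and results are given ± SEM.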

[2] = target: T2, Peroxisome proliferator-activated receptor alpha (Homo sapiens) (UniProt Q07869); experiment: Transactivation of human GAL4-fused PPARalpha ligand binding domain transfected in HEK293 cells at 150 uM after 18 hrs by dual luciferase reporter gene assay relative to clofibric acid; assay type: cell-based
T2 sequence (whole entry): T1 sequence (Q07869 whole entry)
Summary of the method: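 This is a GAL4–PPAR transactivation assay in HEK293 cells with a GAL4-responsive luciferase reporter, run in at least two separate experiments. Efficacy is the percentage of the maximum fold induction obtained with the reference agonist clofibric acid. Results are given ± SEM.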

[3] = target: T3, Peroxisome proliferator-activated receptor gamma (Homo sapiens, UniProt P37231); experiment: Transactivation of human GAL4-fused PPARgamma ligand binding domain transfected in HEK293 cells after 18 hrs by dual luciferase reporter gene assay; assay type: cell-based
T3 sequence (P37231 whole entry): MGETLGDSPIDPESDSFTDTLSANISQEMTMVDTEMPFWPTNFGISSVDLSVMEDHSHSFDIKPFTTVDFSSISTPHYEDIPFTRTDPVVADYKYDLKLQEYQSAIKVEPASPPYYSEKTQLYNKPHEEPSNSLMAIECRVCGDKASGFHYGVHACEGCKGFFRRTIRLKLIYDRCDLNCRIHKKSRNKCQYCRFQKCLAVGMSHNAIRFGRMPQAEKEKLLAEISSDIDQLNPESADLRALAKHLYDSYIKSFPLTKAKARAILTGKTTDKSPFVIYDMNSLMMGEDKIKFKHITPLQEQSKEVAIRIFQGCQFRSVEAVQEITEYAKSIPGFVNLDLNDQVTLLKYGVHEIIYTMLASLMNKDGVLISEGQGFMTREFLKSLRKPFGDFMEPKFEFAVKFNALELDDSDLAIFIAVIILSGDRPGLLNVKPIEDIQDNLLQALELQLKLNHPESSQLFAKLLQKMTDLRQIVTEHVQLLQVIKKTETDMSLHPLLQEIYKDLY

[4] = target: T2, Peroxisome proliferator-activated receptor alpha (Homo sapiens); experiment: Transactivation of PPARalpha in human HepG2 cells assessed as increase in CPT1A mRNA expression after 48 hrs by RT-qPCR analysis

SMILES: CC(C)(Oc1ccc(COc2ccc(/N=N/c3ccccc3)cc2)cc1)C(=O)O
EC50 ([1]; read-out: EC50): 5.6 µM | %max [2]: 350%

SMILES: CC(C)(Oc1ccc(CCCOc2ccc(/N=N/c3ccccc3)cc2)cc1)C(=O)O
EC50 ([3]; read-out: EC50): 10 µM | EC50 ([1]; read-out: EC50): 42.8 µM | %max [2]: 81%

SMILES: CC(C)(Oc1ccc(COc2ccc(C(=O)/C=C/c3ccccc3)cc2)cc1)C(=O)O
EC50 ([3]; hek293): Not Active | EC50 ([1]; hek293): Not Active

SMILES: CC(C)(Oc1ccc(CCOc2ccc(Oc3ccccc3)cc2)cc1)C(=O)O
EC50 ([3]; read-out: EC50): 6.9 µM | EC50 ([1]; hek293): Not Active

SMILES: CC(C)(Oc1ccc(CCOc2ccc(C(=O)c3ccccc3)cc2)cc1)C(=O)O
EC50 ([3]; read-out: EC50): 54.6 µM | EC50 ([1]; hek293): Not Active

SMILES: CC(C)(Oc1ccc(CCO)cc1)C(=O)O
EC50 ([3]; hek293): Not Active | EC50 ([1]; read-out: EC50): 75.1 µM | %max [2]: 94%

SMILES: CC(C)(Oc1ccc(CCCOc2ccc(Oc3ccccc3)cc2)cc1)C(=O)O
EC50 ([3]; read-out: EC50): 75.2 µM | EC50 ([1]; hek293): Not Active

SMILES: CCc1ccc(CCOc2ccc(CC3SC(=O)NC3=O)cc2)nc1 (configuration not stated) [PIOGLITAZONE]
EC50 ([1]; hek293): Not Active

SMILES: CC(C)(Oc1ccc(CCOc2nc3ccccc3s2)cc1)C(=O)O
EC50 ([3]; read-out: EC50): 39.3 µM | EC50 ([1]; read-out: EC50): 18.3 µM | %max [2]: 169%

SMILES: CC(C)(Oc1ccc(Cl)cc1)C(=O)O [CLOFIBRIC ACID]
EC50 ([3]; hek293): Not Active

SMILES: CC(C)(Oc1ccc(CO)cc1)C(=O)O
EC50 ([3]; read-out: EC50): 30 µM | EC50 ([1]; read-out: EC50): 34.5 µM | %max [2]: 119%

SMILES: CC(C)(Oc1ccc(CCOc2ccc(/C=C/c3ccccc3)cc2)cc1)C(=O)O
EC50 ([3]; read-out: EC50): 12.6 µM | EC50 ([1]; read-out: EC50): 11.6 µM | %max [2]: 81%

SMILES: CC(C)(Oc1ccc(CCCOc2nc3ccccc3s2)cc1)C(=O)O
EC50 ([3]; read-out: EC50): 7.9 µM | EC50 ([1]; read-out: EC50): 45.8 µM | %max [2]: 100%

SMILES: CC(C)(Oc1ccc(CCCO)cc1)C(=O)O
EC50 ([3]; hek293): Not Active | EC50 ([1]; read-out: EC50): 30.6 µM | %max [2]: 181%

SMILES: CC(C)(Oc1ccc(COc2nc3ccccc3s2)cc1)C(=O)O
EC50 ([3]; read-out: EC50): 32 µM | EC50 ([1]; read-out: EC50): 44.6 µM | %max [2]: 125%

The remaining compounds from weak to strong by EC50 ([3]; read-out: EC50), led by results:

EC50 ([3]; read-out: EC50): 6 µM | EC50 ([1]; read-out: EC50): 40.5 µM | %max [2]: 156%
SMILES: CC(C)(Oc1ccc(COc2ccc(/C=C/c3ccccc3)cc2)cc1)C(=O)O

EC50 ([3]; read-out: EC50): 5.9 µM | EC50 ([1]; read-out: EC50): 64 µM | %max [2]: 118%
SMILES: CC(C)(Oc1ccc(CCOc2ccc(C(=O)/C=C/c3ccccc3)cc2)cc1)C(=O)O

EC50 ([3]; read-out: EC50): 5.8 µM | EC50 ([1]; hek293): Not Active
SMILES: CC(C)(Oc1ccc(CCCOc2ccc(C(=O)c3ccccc3)cc2)cc1)C(=O)O

EC50 ([3]; read-out: EC50): 5.4 µM | EC50 ([1]; hek293): Not Active
SMILES: CC(C)(Oc1ccc(COc2ccc(C(=O)c3ccccc3)cc2)cc1)C(=O)O

EC50 ([3]; read-out: EC50): 1.4 µM | EC50 ([1]; read-out: EC50): 0.6 µM | %max [2]: 158% | Activity [4]: Dose-dependent effect
SMILES: CC(C)(Oc1ccc(CCOc2ccc(/N=N/c3ccccc3)cc2)cc1)C(=O)O

EC50 ([3]; read-out: EC50): 0.8 µM | EC50 ([1]; hek293): Not Active
SMILES: CC(C)(Oc1ccc(COc2ccc(Oc3ccccc3)cc2)cc1)C(=O)O

EC50 ([3]; read-out: EC50): 0.8 µM | EC50 ([1]; read-out: EC50): 9.9 µM | %max [2]: 125%
SMILES: CC(C)(Oc1ccc(CCCOc2ccc(/C=C/c3ccccc3)cc2)cc1)C(=O)O

EC50 ([3]; read-out: EC50): 0.8 µM | EC50 ([1]; hek293): Not Active
SMILES: CC(C)(Oc1ccc(CCCOc2ccc(C(=O)/C=C/c3ccccc3)cc2)cc1)C(=O)O
